Measured values as given in ChEMBL document CHEMBL3085685, “In vitro and in vivo antileishmanial and trypanocidal studies of new N-benzene- and N-naphthalenesulfonamide derivatives” (J Med Chem, 2013).
Active and inactive are the calls of the source. The rule behind the calls is not given here.

Legend:
Trypanosoma cruzi [1] = test: Trypanocidal activity against extracellular epimastigote stage of Trypanosoma cruzi CL-B5 assessed as reduction of parasite load after 72 hrs by CPRG-based colorimetric analysis
Leishmania amazonensis [2] = test: Leishmanicidal activity against extracellular promastigote stage of Leishmania amazonensis MHOM/Br/79/Maria assessed as reduction of parasite load after 48 hrs by resazurin dye-based fluorometric analysis; type: functional, organism-based; settings: Leishmania amazonensis, MHOM/Br/79/Maria, 48 h; read-out: IC50
In short: (§1)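 Log-phase promastigotes cultured in Schneider's medium with 20% heat-inactivated FBS at 26 °C, 2.5 × 10^5 per well. DMSO-dissolved compounds added as 2-fold serial dilutions, final DMSO ≤0.2% (v/v), 48 h at 26 °C. Growth read by 2.5 mM resazurin stock, fluorescence 535/590 nm. Triplicate; IC50 by probit analysis.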

Leishmania braziliensis = test: Leishmanicidal activity against extracellular promastigote stage of Leishmania braziliensis 2903 assessed as reduction of parasite load after 48 hrs by resazurin dye-based fluorometric analysis; type: functional, organism-based; settings: Leishmania braziliensis, 2903, 48 h; read-out: IC50
In short: as §1

Leishmania infantum [3] = test: Leishmanicidal activity against promastigote stage of Leishmania infantum MCAN/ES/96/BCN150 infected in BALB/c mouse assessed as reduction of parasite burden in liver at 5 mg/kg, ip qd administered for 5 days measured after 7 days by limiting dilution assay relative to untreated control; type: functional
In short: (§2)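 BALB/c mice infected intracardially under pentobarbital anaesthesia with 10^7 stationary L. infantum BCN150 promastigotes. From day 21 post-infection, dosed ip once daily for 5 days in 0.1 mL propylene glycol, with an untreated control group. Killed 7 days later; spleen and liver burdens by limiting dilution and expressed as % reduction versus controls.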

[4] = Selectivity index, ratio of CC50 for mouse J774 cells to IC50 for extracellular promastigote stage of Leishmania amazonensis MHOM/Br/79/Maria; type: functional
[5] = Selectivity index, ratio of CC50 for mouse J774 cells to IC50 for extracellular promastigote stage of Leishmania braziliensis 2903; type: functional
Trypanosoma cruzi [6] = test: Trypanocidal activity against intracellular amastigote stage of Trypanosoma cruzi CL-B5 infected in mouse NCTC-929 cells assessed as reduction of parasite load after 7 days by CPRG-based colorimetric analysis; settings: nctc-929
Leishmania amazonensis [7] = test: Leishmanicidal activity against intracellular amastigote stage of Leishmania amazonensis MHOM/Br/79/Maria infected in mouse J774 cells assessed as reduction of parasite load after 48 hrs by resazurin dye-based fluorometric analysis; type: functional, organism-based; settings: Leishmania amazonensis, MHOM/Br/79/Maria, J774, 48 h; read-out: IC50
In short: (§3)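 J774 macrophages (5 × 10^4/well) infected with stationary promastigotes at 1:10, 24 h at 33 °C then 24 h at 37 °C, 5% CO2, and washed free of promastigotes. Then 2-fold serial dilutions in triplicate for 48 h at 37 °C. Cells lysed with RPMI with 0.048% HEPES and 0.006% SDS, transformed in Schneider's 3 days at 26 °C, resazurin 3 h, fluorescence 535/590 nm.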

Leishmania infantum [8] = test: Leishmanicidal activity against extracellular promastigote stage of Leishmania infantum MCAN/ES/96/BCN150 assessed as reduction of parasite load after 48 hrs by resazurin dye-based fluorometric analysis; type: functional, organism-based; settings: Leishmania infantum, MCAN/ES/96/BCN150, 48 h; read-out: IC50
In short: as §1

Leishmania infantum [9] = test: Leishmanicidal activity against promastigote stage of Leishmania infantum MCAN/ES/96/BCN150 infected in BALB/c mouse assessed as reduction of parasite burden in spleen at 5 mg/kg, ip qd administered for 5 days measured after 7 days by limiting dilution assay relative to untreated control; type: functional
In short: as §2

Leishmania infantum [10] = test: Leishmanicidal activity against intracellular amastigote stage of Leishmania infantum MCAN/ES/96/BCN150 infected in mouse J774 cells assessed as reduction of parasite load after 48 hrs by resazurin dye-based fluorometric analysis; type: functional, organism-based; settings: Leishmania infantum, MCAN/ES/96/BCN150, J774, 48 h; read-out: IC50
In short: as §3

[11] = Cytotoxicity against mouse J774 cells assessed as reduction of cell viability after 24 hrs by resazurin dye-based fluorometric analysis
In short: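 J774 macrophages in RPMI 1640 with 10% heat-inactivated FBS, seeded at 5 × 10^4 cells/well and attached 24 h at 37 °C, 5% CO2. Medium swapped for drug dilutions for 24 h. Then 2.5 mM resazurin stock added for 3 h, fluorescence read at 535 nm excitation / 590 nm emission. Triplicate; CC50 from probit analysis.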

Leishmania guyanensis = test: Leishmanicidal activity against extracellular promastigote stage of Leishmania guyanensis 141/93 assessed as reduction of parasite load after 48 hrs by resazurin dye-based fluorometric analysis; type: functional, organism-based; settings: Leishmania guyanensis, 141/93, 48 h; read-out: IC50
In short: as §1

Cc1cc2cc(NS(=O)(=O)c3ccccc3)ccc2[nH]1
IC50 (Trypanosoma cruzi [1]): Not Active | IC50 (Leishmania amazonensis [2]): 15.4 µM | IC50 (Leishmania braziliensis): 29 µM | Activity (Leishmania infantum [3]): inactive | Ratio CC50/IC50 [4]: > 16.6 | Ratio CC50/IC50 [5]: >8.8 | IC50 (Trypanosoma cruzi [6]): Not Active | IC50 (Leishmania amazonensis [7]): 64.1 µM | IC50 (Leishmania infantum [8]): 23.4 µM | Activity (Leishmania infantum [9]): inactive | IC50 (Leishmania infantum [10]): 47.3 µM | CC50 at 24 h [11]: ≥ 300 µM | IC50 (Leishmania guyanensis): 20.9 µM
